The test system of data set [1] is Bone. The data set is described as follows: Drug uptake in ICR mouse bone at 370 kBq/100 ul, iv at 30 mins by gamma-counting analysis. Conditions: in vivo, 0.5 h. The format is ADME, organism-based, Bone element. A digest of the protocol:
(§1)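 Male ICR mice (5 weeks, about 20 g) got 18F tracer in saline (370 KBq per 100 μL) via tail vein; n = 5 per time point, killed at 2, 10, 30, 60 min. Organs weighed and γ-counted; percent dose per gram wet tissue from comparison with diluted injectate aliquots.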

Data set [2] deals with Liver. Nature of the data set: Drug uptake in ICR mouse liver at 370 kBq/100 ul, iv at 10 mins by gamma-counting analysis. The format is ADME, organism-based. As to conditions: in vivo. Summed up:
as §1

Data set [3] relates to Spleen. Nature of the data set: Drug uptake in ICR mouse spleen at 370 kBq/100 ul, iv at 30 mins by gamma-counting analysis. The format is ADME, organism-based. Conditions: in vivo, 0.5 h. Summed up: as §1
The test system of data set [4] is Blood. The data set is described as follows: Drug uptake in ICR mouse blood at 370 kBq/100 ul, iv at 60 mins by gamma-counting analysis. The format is ADME, organism-based. As to conditions: in vivo, 1 h. Summed up:
as §1

In data set [5] the test system is Bone. Nature of the data set: Drug uptake in ICR mouse bone at 370 kBq/100 ul, iv at 60 mins by gamma-counting analysis. The data set is classed as ADME, organism-based, Bone element. As to conditions: in vivo, 1 h. Summed up: as §1
In the next data set the test system is Kidney. The data set is described as follows: Drug uptake in ICR mouse kidney at 370 kBq/100 ul, iv at 10 mins by gamma-counting analysis. The data set is classed as ADME, organism-based. Conditions: in vivo. Summed up:
as §1

The next data set concerns Heart. The data set is described as follows: Drug uptake in ICR mouse heart at 370 kBq/100 ul, iv at 2 mins by gamma-counting analysis. The format is ADME, organism-based. Conditions: in vivo. A digest of the protocol: as §1
The test system of data set [6] is Blood. The data set is described as follows: Drug uptake in ICR mouse blood at 370 kBq/100 ul, iv at 10 mins by gamma-counting analysis. The format is ADME, organism-based. As to conditions: in vivo. Summed up: as §1
The test system of data set [7] is Spleen. Nature of the data set: Drug uptake in ICR mouse spleen at 370 kBq/100 ul, iv at 10 mins by gamma-counting analysis. As to conditions: in vivo. The format is ADME, organism-based. Summed up:
as §1

Data set [8] concerns Liver. Nature of the data set: Drug uptake in ICR mouse liver at 370 kBq/100 ul, iv at 30 mins by gamma-counting analysis. The format is ADME, organism-based. As to conditions: in vivo, 0.5 h. A digest of the protocol:
as §1

In data set [9] the test system is Stomach. The data set is described as follows: Drug uptake in ICR mouse stomach assessed per organ at 370 kBq/100 ul, iv at 60 mins by gamma-counting analysis. The format is ADME, organism-based. Conditions: in vivo, 1 h. A digest of the protocol:
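Normal male ICR mice (5 weeks, about 20 g) received the ¹⁸F tracer in saline (370 KBq per 100 μL) by tail-vein injection. Groups of n = 5 were killed at 2, 10, 30 and 60 min. Organs were removed, weighed and γ-counted against diluted aliquots of the injectate, giving % dose per gram. Stomach and intestine were expressed per organ. The brain ratio is 2 min/60 min uptake. Values are mean ± SD.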

The subject of data set [10] is Spleen. Nature of the data set: Drug uptake in ICR mouse spleen at 370 kBq/100 ul, iv at 60 mins by gamma-counting analysis. As to conditions: in vivo, 1 h. The format is ADME, organism-based. A digest of the protocol: as §1
Data set [11] deals with Stomach. The data set is described as follows: Drug uptake in ICR mouse stomach assessed per organ at 370 kBq/100 ul, iv at 2 mins by gamma-counting analysis. The data set is classed as ADME, organism-based. As to conditions: in vivo. A digest of the protocol:
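Male ICR mice (5 weeks, about 20 g) got 18F tracer in saline (370 KBq per 100 μL) via tail vein; n = 5 per time point, killed at 2, 10, 30, 60 min. Organs removed and γ-counted against diluted injectate; expressed as % injected dose per organ.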

The test system of data set [12] is Bone. Nature of the data set: Drug uptake in ICR mouse bone at 370 kBq/100 ul, iv at 2 mins by gamma-counting analysis. The data set is classed as ADME, organism-based, Bone element. As to conditions: in vivo. A digest of the protocol:
as §1

The test system of data set [13] is Liver. The data set is described as follows: Drug uptake in ICR mouse liver at 370 kBq/100 ul, iv at 2 mins by gamma-counting analysis. Conditions: in vivo. The data set is classed as ADME, organism-based. Summed up: as §1
In the next data set the test system is Lung. Nature of the data set: Drug uptake in ICR mouse lung at 370 kBq/100 ul, iv at 10 mins by gamma-counting analysis. The format is ADME, organism-based. Conditions: in vivo. Summed up:
as §1

Here are results for 1 compound from ChEMBL document CHEMBL2177098, “Synthesis and evaluation of novel ¹⁸F labeled 2-pyridinylbenzoxazole and 2-pyridinylbenzothiazole derivatives as ligands for positron emission tomography (PET) imaging of β-amyloid plaques” (J Med Chem, 2012).

Structures are written as SMILES.

Consider `CNc1ccc(-c2nc3cc(OCC[18F])ccc3o2)cn1`, for which the Drug uptake in the data set on Bone [1] is 2.34 % ID/g; with Liver [2], 8.5 % ID/g; with Spleen [3], 1.63 % ID/g; with Blood [4] it was 3.2 % ID/g; in the data set with Bone [5], 2.37 % ID/g; in the data set on Kidney it was 3.52 % ID/g. In addition, the Drug uptake in the data set on Heart is 4.66 % ID/g; in the data set with Blood [6] it was 2.55 % ID/g; with Spleen [7], 2.13 % ID/g; in the data set with Liver [8] it was 3.95 % ID/g; in the data set on Stomach [9], 3.89 %ID; with Spleen [10], 1.64 % ID/g. Moreover, the Drug uptake with Stomach [11] is reported as 3.24 %ID; with Bone [12], 1.18 % ID/g; in the data set on Liver [13], 10.48 % ID/g; in the data set with Lung, 2.8 % ID/g.
